# Assay outcomes from PubChem BioAssay.
# ROMK mod: ROMK potassium channel modulators, primary screen, cell-based, thallium flux, MLSMR library; ATP-sensitive inward rectifier potassium channel 1 (Homo sapiens), P48048; Tet-inducible ROMK, thallium flux fluorescence; actives lie on both sides; B-score at 10 µM; 2% of 130,000 active; AID 1918, 2009;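 active = signal ratio slope over the read window, or its plate-corrected B-score, at least 3 SD from the plate mean, either direction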;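 note: B-score of the F/F0 ratio slope over 7 to 12 s after thallium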
# p47phox inh: p47phox/p22phox peptide binding inhibitors, primary screen, biochemical, uHTS, NADPH oxidase regulatory subunit; Neutrophil cytosol factor 1 (Homo sapiens), P14598; fluorescence polarization, 2 h; inhibition, % at 24.7 µM; 0.53% of 220,000 active; AID 1274, 2008;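 active = inhibition above about 30%, limit read from the data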;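 note: 0% = p47phox with labelled peptide and 100% = labelled peptide alone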
# 14-3-3 Bad inh: inhibitors of 14-3-3 zeta/Bad binding, primary screen, biochemical, TR-FRET, bovine 14-3-3 zeta; 14-3-3 protein zeta/delta (Bos taurus), P63103; TR-FRET 14-3-3zeta/Dy647-pBad peptide displacement, 1 h; inhibition, % at 21.7 µM; 0.71% of 220,000 active;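 active = inhibition above about 70%, limit read from the data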;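 note: 0% = full 14-3-3 plus peptide FRET controls and 100% = background without 14-3-3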
# Target sequence (P63103 whole entry, looked up): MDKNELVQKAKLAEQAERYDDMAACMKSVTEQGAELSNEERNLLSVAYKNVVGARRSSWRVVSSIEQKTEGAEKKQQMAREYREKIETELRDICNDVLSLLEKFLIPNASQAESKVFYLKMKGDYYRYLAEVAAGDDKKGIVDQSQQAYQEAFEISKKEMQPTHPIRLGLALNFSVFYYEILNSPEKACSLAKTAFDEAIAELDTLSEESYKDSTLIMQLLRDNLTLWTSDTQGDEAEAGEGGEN
# Cl transport mod: KCC2 cotransporter modulators, thallium flux, primary screen, cell-based, HEK293 KCC2, FluoZin-2 fluorescence, MLSMR | Solute carrier family 12 member 5 (Homo sapiens), Q9H2X9 | KCC2 cells, thallium flux FluoZin-2 fluorescence | B-score of Tl+ flux slope (higher = more flux/activation; lower = inhibition) at 10 µM | 2.2% of 190,000 active;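 active = thallium flux slope and its plate-corrected score both differing from the plate sample mean at a set confidence after two filtering rounds, in either direction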;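 note: slope of fluorescence scaled to starting intensity during 10 to 20 s after thallium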
# WT yeast gro inh: growth inhibition of WT strain, primary screen, mitochondrial fusion inhibitor project, WT and mutant strains, chemical genetic; mitochondrial fusion phenotypic screen; inhibition, % at 10 µM; 2.1% of 190,000 active; in the data active = inhibition above about 58%; tested in S. cerevisiae
# RBBP9 inhibitor: human RBBP9 inhibitors, primary screen, biochemical, fluorescence polarization, FP-Rh probe, HTS | inhibition, % at 7.94 µM | recombinant RBBP9 | Serine hydrolase RBBP9 (Homo sapiens), O75884 | 0.2% of 220,000 active;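 active = inhibition above the campaign mean of all tested compounds plus 3 SD, cut at about 14% in these data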;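 note: plate controls were DMSO wells with RBBP9 for no effect and wells lacking RBBP9 protein for full effect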
# Target sequence (O75884 whole entry, looked up): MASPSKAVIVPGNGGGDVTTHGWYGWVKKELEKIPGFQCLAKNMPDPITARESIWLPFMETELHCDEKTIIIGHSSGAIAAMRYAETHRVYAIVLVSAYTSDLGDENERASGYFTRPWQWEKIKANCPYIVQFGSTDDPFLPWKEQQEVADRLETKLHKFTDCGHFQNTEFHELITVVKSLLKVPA
#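 Test system – recombinant human RBBP9 · Input – RBBP9 2.5 µM in dispensing solution, pre-mixing · Medium – Tris buffer pH 8.0, NaCl, Pluronic · Schedule – preincubation 30 min plus labeling 45 min at 25 °C · Measured by – fluorescence polarization · Measure – % inhibition · Controls – DMSO and no-protein wells · Replicates – one well per compound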
# ROMK retest: ROMK channel modulator hit retest, confirmation, cell-based, thallium flux, duplicate, resupplied hits | shares compounds with ROMK mod | fluorescence ratio; hits give low values | normalized thallium flux (F/F0 slope) at 10 µM | 54% of 3,000 active | AID 1917, 2009;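 active = Flux at 10 µM at least 3 SD below or above vehicle control mean in one or both replicates; inconclusive = no clear call, values can overlap the other calls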
# Active calls of the source: *; ? = inconclusive; . = no result given. In the library only some 5.8% were active in any assay of this set; here they are far more common.
SMILES,ROMK mod,p47phox inh,14-3-3 Bad inh,Cl transport mod,WT yeast gro inh,RBBP9 inhibitor,ROMK retest
COc1ccccc1NC(=S)N1CCC(C(=O)c2ccc(F)cc2)CC1,-0.28,-10,-1,0.2,10,-1,.
Cc1nc(CCNS(=O)(=O)c2cccnc2)cs1,.,-6,-1,0.2,.,0,.
CC1(C)Cc2c(c(-c3ccco3)[nH]c(=O)c2C#N)CS1,-3.7*,2,-4,0.1,4,-2,0.078
N=c1n(Cc2ccccc2)c2ccccc2n1Cc1ccccc1,-3.6*,-22,-2,0.044,11,3,?
CCCOc1ccc(/C=N\NC(=O)CCc2n[nH]c(=O)[nH]c2=O)cc1OC,3.4*,5,8,0.62,14,-5,0.089
COC(=O)c1ccc(OC(=O)C23CCC(C)(C(=O)O2)C3(C)C)cc1 (stereo not drawn),.,1,31,0.29,-12,5,.
CCN(CC)c1ccc(/C=N\NC(=O)c2cccc3cc[nH]c23)cc1,-0.77,-19,-2,1.4,.,6,.
COc1ccccc1N1N=C(C(=O)c2ccccc2)C2C(=O)N(c3ccc(Br)cc3)C(=O)C21 (stereo not drawn),.,-18,-26,.,.,-1,0.065*
Cc1onc(C(=O)NCc2ccccn2)c1[N+](=O)[O-],.,0,-9,0.48,-12,-1,.
CCSc1nc(O)cc(=O)[nH]1,.,-5,-4,.,.,-3,.
CC(=O)c1ccc(NC(=O)Cn2c3ccccc3c3nc(=O)cc(C)n32)cc1,.,-10,0,-0.64,.,-7,0.086
COc1ccc(C2CC(C(F)(F)F)n3ncc(C(=O)Nc4c(C)n(C)n(-c5ccccc5)c4=O)c3N2)cc1 (stereo not drawn),-6.1*,-20,0,.,-22,-1,0.076
C[n+]1ccccc1COc1ccc(C(C)(C)C)cc1,-1,6,1,-0.12,-1,-6,.
CCOC(=O)Cn1cnc(-c2ccc([N+](=O)[O-])cc2)c1,1.2,-9,2,0.66,-5,-7,.
N#CC1=C(N)NC(SCc2ccc(Cl)cc2)=C(C#N)C12CCCCC2,-0.85,-15,-4,-1.8,11,0,0.062*
N#CC1=C(N)Oc2n[nH]c(-c3cccs3)c2C1c1ccco1 (stereo not drawn),-3.5*,-213,0,-1.6,2,-5,0.053*
CCOC(=O)c1ccc(NC(=O)CN2C(=O)CSC(C)C2=O)cc1 (stereo not drawn),-0.2,-8,-9,0.0054,-11,-10,.
Cc1nsc(Nc2ccc([N+](=O)[O-])cc2)c1C#N,-1.7,0,-18,-1.8,5,7,.
Cc1cc(C(=O)CSc2nc3ccccc3c(=O)n2C)c(C)n1CC1CCCO1 (stereo not drawn),-8.5*,-2,-12,-1.1,-6,-7,0.06*
COc1cc(/C=C2\SC(=S)N(NS(=O)(=O)c3ccccc3)C2=O)ccc1O,.,-202,-4,-3.2,.,-78,0.041*
Cc1noc(C)c1CS(=O)(=O)c1ccc(Br)cc1,.,-1,5,-0.043,-4,-7,0.082
C=CCc1cc(/C=C2/NC(=O)N(CC(=O)OC)C2=O)cc(OC)c1O,0.62,-3,0,-0.13,19,-7,.
CCOc1ccc(NC(=O)C(=O)N/N=C/c2cccnc2)cc1,.,-8,2,-1.5,.,3,.
C/C(N)=C(/C#N)C(=O)COC(=O)CCCNC(=O)c1ccc(Cl)cc1,.,-8,-6,1.5,-6,-8,.
CCc1nc(N2CCCC2C(=O)O)c2oc3ccccc3c2n1 (stereo not drawn),0.13,1,5,.,-9,-8,.
